Compound activity deposited in PubChem by several laboratories.
Autophagy HCS: autophagy modulators in MEF cells, primary screen, imaging, high-content, MEF GFP-LC3 | MEF GFP-LC3 puncta imaging; test concentration mostly 10 µM | calls only at 10 µM (by protocol) | 190,000 compounds, 0.98% hits | AID 463193, 2010;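 active means percentage of spot-positive cells more than 3 SD above its plate mean, without a fluorescence outlier flag or 80% toxicity; inconclusive means no clear call, values can overlap the other calls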
Insulin prom up: insulin promoter activators in MIN6 cells, imaging, high-content screening, mouse beta cells; MIN6 insulin promoter-GFP reporter; hits give high values; z-score at 5 µM; 190,000 compounds, 0.3% hits; AID 1625, 2009;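 active means z-score above 3 at 5 µM with at least 500 cells counted in the well; inconclusive means wells under 500 cells, flagged as cytotoxic or low count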
SDO1 yeast rescue: growth rescue of sdo1-depleted yeast, primary screen, S. cerevisiae, bone marrow failure model. 140,000 compounds, 0.21% hits. z-score at 10 µM. S. cerevisiae sdo1-depleted JHY4D growth rescue, OD600 30 h; hits give high values; pdr5 snq2 efflux-pump mutant strain;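 active means z-score above 3 at both the 24 hr and the 30 hr optical density reads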
ABCG2 block: ABCG2 efflux pump inhibitors, primary screen, multiplex with ABCB1, IgMXP3 cells, flow cytometry | Broad substrate specificity ATP-binding cassette transporter ABCG2 (Homo sapiens), Q9UNQ0 | JC-1 efflux | inhibition, % at 6.6 µM | 190,000 compounds, 0.1% hits | AID 1325, 2008;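 active means inhibition above 80%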
Target sequence (Q9UNQ0 whole entry, looked up): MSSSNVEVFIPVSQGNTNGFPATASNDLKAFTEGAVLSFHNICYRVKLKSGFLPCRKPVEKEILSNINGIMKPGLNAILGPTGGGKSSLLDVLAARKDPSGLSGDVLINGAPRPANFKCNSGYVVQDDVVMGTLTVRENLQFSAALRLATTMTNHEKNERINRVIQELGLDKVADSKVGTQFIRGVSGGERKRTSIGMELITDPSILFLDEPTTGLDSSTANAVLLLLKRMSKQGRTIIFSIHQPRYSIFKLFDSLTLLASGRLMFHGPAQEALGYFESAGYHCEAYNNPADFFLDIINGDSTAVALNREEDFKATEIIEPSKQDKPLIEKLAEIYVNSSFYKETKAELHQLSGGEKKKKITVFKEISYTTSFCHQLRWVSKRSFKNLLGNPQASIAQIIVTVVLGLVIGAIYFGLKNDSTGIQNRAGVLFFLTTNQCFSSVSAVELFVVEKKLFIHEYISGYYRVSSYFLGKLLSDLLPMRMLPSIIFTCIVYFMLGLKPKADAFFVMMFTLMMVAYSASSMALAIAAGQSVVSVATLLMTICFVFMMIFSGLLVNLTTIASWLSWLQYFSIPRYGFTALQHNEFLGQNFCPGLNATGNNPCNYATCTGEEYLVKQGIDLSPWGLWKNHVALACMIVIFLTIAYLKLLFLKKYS
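Assay system – ABCG2 IgMXP3 and barcoded ABCB1 CCRF-Adr cell mix · Input – 3 million cells/mL in well · Reagent – JC-1 fluorescent substrate · Compound – single test compound dose, 6.6 µM final · Timing – 10 min exposure at 25 °C with rotation, no wash · Detection – flow cytometry of retained JC-1 fluorescence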
ROMK primary: ROMK potassium channel modulators, primary screen, cell-based, thallium flux, MLSMR library; B-score at 10 µM; AID 1918, 2009; 130,000 compounds, 2% hits; ATP-sensitive inward rectifier potassium channel 1 (Homo sapiens), P48048; Tet-inducible ROMK, thallium flux fluorescence; actives lie on both sides;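 active means signal ratio slope over the read window, or its plate-corrected B-score, at least 3 SD from the plate mean, either direction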;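 further: B-score of the F/F0 ratio slope over 7 to 12 s after thallium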
ABCB1 block: ABCB1 efflux pump inhibitors, primary screen, cell-based, multiplex, flow cytometry, ABCG2 counter-screen; 190,000 compounds, 0.067% hits; inhibition, % at 6.6 µM; CCRF-Adr cells, JC-1 efflux; ATP-dependent translocase ABCB1 (Homo sapiens), P08183; in the data active means inhibition above about 40%;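 further: higher value means more JC-1 retained so stronger ABCB1 efflux block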
ROMK retest: ROMK channel modulator hit retest, confirmation, cell-based, thallium flux, duplicate, resupplied hits. shares compounds with ROMK primary. fluorescence ratio; hits give low values. normalized thallium flux (F/F0 slope) at 10 µM. 3,000 compounds, 54% hits. AID 1917, 2009;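 active means Flux at 10 µM at least 3 SD below or above vehicle control mean in one or both replicates; inconclusive means no clear call, values can overlap the other calls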
Each line names hits and unclear results; the compound was inactive in the other large screens (follow-up assays come after a bar, where shown). Most compounds without a hit are left out; they make up all but 2.3% or so of the library.

CCOC(=O)C(C)Oc1cccc2c(=O)n(CC(=O)NCc3ccccc3)ccc12 (stereo not drawn)	none (no result: Autophagy HCS, SDO1 yeast rescue, ABCG2 block, ABCB1 block)
O=C1CCCN1CCCNc1ncnc2c1[nH]c1ccc(Cl)cc12	none (no result: ROMK primary)
CC1CCN(CC(=O)Nc2cccc(C(=O)Nc3cccc(C(F)(F)F)c3)c2)CC1	none (no result: ABCB1 block)
COCCNC(=O)C(c1ccc(F)cc1)N(C(=O)CCC(=O)Nc1nccs1)c1ccc(C)cc1 (stereo not drawn)	none (no result: SDO1 yeast rescue)
N#C/C(=N\Nc1cccc(Cl)c1)C(=O)c1ccccc1	none
COc1ccc(OC)c(N(CC(=O)Nc2ccc3c(c2)OCO3)S(=O)(=O)c2ccccc2)c1	ROMK primary -2.8 | ROMK retest inactive
O=C1c2cccc3c(N4CCCCC4)ccc(c23)C(=O)N1CCO	Autophagy HCS active, ROMK primary -5.3 | ROMK retest 0.035
CCOC(=O)C(C)Oc1cccc2c(=O)n(CC(=O)NCc3ccc(F)cc3)ccc12 (stereo not drawn)	ROMK primary 3.6 (no result: Autophagy HCS, SDO1 yeast rescue, ABCG2 block, ABCB1 block) | ROMK retest inactive
COc1ccc(/C=C/C(=O)N(C)c2ccccc2C(=O)O)cc1	none (no result: SDO1 yeast rescue)
O=C(Nc1ccccc1)N(Cc1ccc2c(c1)OCO2)Cc1nc2ccccc2c(=O)[nH]1	none (no result: ROMK primary)
CCc1cc(C(=O)N=Nc2c(O)[nH]c3c(Br)cc(Br)cc23)c2ccccc2n1	none
O=C1N/C(=C/c2ccc(N3CCOCC3)cc2)C(=O)N1Cc1ccc(F)cc1	none
COc1ccccc1OCCOCCOc1ccccc1Cl	ROMK primary -2.8 | ROMK retest inactive
Cc1c(NC(=O)C(C)N2C(=O)C3CCCCC3C2=O)c(=O)n(-c2ccccc2)n1C (stereo not drawn)	none (no result: SDO1 yeast rescue)
Cn1c(-[n+]2c(-c3ccccc3)cc(-c3ccccc3)cc2-c2ccccc2)nc2cc([N+](=O)[O-])ccc21	none (no result: ROMK primary) | ROMK retest 0.06
O=P(c1ccccc1)(c1ccccc1)c1nc(-c2ccccc2)oc1NCc1ccccc1	ROMK primary -1.9 (no result: SDO1 yeast rescue) | ROMK retest inactive
CC(C)COc1ccc(C(=O)OC2CC(C)(C)OCC2CN(C)C)cc1 (stereo not drawn)	ROMK primary -3.7 (no result: Insulin prom up) | ROMK retest 0.055
Cc1csc(SCC(=O)Nc2ccccc2[N+](=O)[O-])n1	ROMK primary -19 (no result: Insulin prom up, SDO1 yeast rescue) | ROMK retest inconclusive
CCC(C)Sc1nc2c(c(=O)[nH]c(=O)n2C)n1CC(O)COc1ccccc1C (stereo not drawn)	ROMK primary -3.5 (no result: Insulin prom up) | ROMK retest 0.066
CC(=O)NC12CC3CC(C1)CC(C(=O)OCC(=O)Nc1ncc(Cl)cc1Cl)(C3)C2	ROMK primary -4 (no result: Insulin prom up) | ROMK retest inactive
Cc1cccc(N(C(=O)CNC(=O)c2ccco2)C(C(=O)NCC2CCCO2)c2ccccc2)c1 (stereo not drawn)	none (no result: SDO1 yeast rescue)
Cc1cc(/C=C2\SC(=S)NC2=O)c(C)n1-c1cccc(O)c1	none (no result: Autophagy HCS, SDO1 yeast rescue, ABCG2 block, ROMK primary, ABCB1 block) | ROMK retest 0.053
CCCCOC(=O)CCNc1n[nH]c(=O)[nH]c1=O	none (no result: ROMK primary) | ROMK retest inactive
CC1C/C(=C/c2cccn2C)C(=O)/C(=C/c2cccn2C)C1 (stereo not drawn)	none (no result: Insulin prom up, ROMK primary)
CC1C/C(=C/c2ccncc2)C(=O)/C(=C/c2ccncc2)C1 (stereo not drawn)	Insulin prom up inconclusive, ROMK primary -1.8 (no result: SDO1 yeast rescue) | ROMK retest 0.05
CCCC1=C(C(=O)OCC)C(c2cccs2)C(C#N)=C(N)O1 (stereo not drawn)	ROMK primary 2.3 | ROMK retest inactive
CC(O)CNc1nc2ccccc2n1CC(=O)NC12CC3CC(CC(C3)C1)C2 (stereo not drawn)	ROMK primary -2.7 (no result: SDO1 yeast rescue) | ROMK retest 0.066
COc1cc(/C=N/NC(=O)C2CCN(CC(O)COCc3ccccc3)CC2)ccc1O (stereo not drawn)	none (no result: Insulin prom up, SDO1 yeast rescue)
CN(C)S(=O)(=O)Oc1cccc(C(=O)Nc2ccc(Cl)cc2)c1	none (no result: ROMK primary) | ROMK retest inactive
N#C/C(=C\c1cccnc1)C(=O)Nc1ccccc1	ROMK primary -4.2 | ROMK retest 0.053
CCN1C(=O)/C(=C/C=C2/CCCN2C)OC1=S	ROMK primary -4.9 (no result: SDO1 yeast rescue) | ROMK retest 0.064
COCC(=O)N1CCN(c2cccc(C(F)(F)F)c2)CC1	none (no result: SDO1 yeast rescue, ROMK primary)
